Data taken from ChEMBL document CHEMBL5653630, “Activation of the p53-MDM4 regulatory axis defines the anti-tumour response to PRMT5 inhibition through its role in regulating cellular splicing” (Sci Rep, 2018).
Blank lines part the entries; values can stand above or below the compound they belong to. Active and inactive are the calls of the source. The calls are words filed in the database; no cut-off is given here.

Legend:
[1] = tested on: MCL; assay: Induction of cell cycle arrest in human MCL cells assessed as increase in 2n cell population measured upto 5000 nM measured for 3 days by propidium iodide staining based flow cytometric analysis; format: functional; settings: time 3.0 day
[2] = tested on: MDA-MB-468; assay: Induction of cell cycle arrest in human MDA-MB-468 cells assessed as increase in sub-2n cell population measured upto 5000 nM measured for 7 to 10 days by propidium iodide staining based flow cytometric analysis; format: functional; settings: time 7-10 day
[3] = tested on: A 172; assay: Antiproliferative activity against human A-172 cells assessed as cell growth inhibition incubated for 6 days by celltiter-glo assay; format: functional; settings: A 172, 144 h, time 6 day
[4] = tested on: BJAB; assay: Antiproliferative activity against human BJAB cells assessed as cell growth inhibition incubated for 6 days by celltiter-glo assay; format: functional; settings: 144 h, time 6 day
[5] = tested on: U-251; assay: Antiproliferative activity against human U-251MG cells assessed as cell growth inhibition incubated for 6 days by celltiter-glo assay; format: functional; settings: U-251, 144 h, time 6 day
Method in brief: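 Cells seeded in 384-well plates at an optimized density and held 24 h. CellTiter-Glo luminescence read at Day 0 and Day 6. Four-parameter fit. gIC50 = midpoint of the growth window between DMSO and T0. Curves required ≥1.5 population doublings.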

[6] = Antiproliferative activity against human C4-1 cells assessed as cell growth inhibition incubated for 10 days; format: functional; settings: C4-1, 240 h, time 10 day
Method in brief: (§1)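 Cells kept in RPMI-1640 with 10% FBS, 2 mM L-alanyl-L-glutamine and 1 mM Na pyruvate (or a special medium) at 37°C, 5% CO2. Compound added 24 h after seeding, 10 concentrations in 3.16-fold dilution, 0.1% DMSO final. Medium replaced and cells re-dosed at 168 h; 240 h incubation. Nuclei fixed, dye-stained and imaged. gIC50 = growth midway between untreated and time-zero cell counts, from a 4-parameter fit.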

[7] = tested on: SiHa; assay: Antiproliferative activity against human SiHa cells assessed as cell growth inhibition incubated for 10 days; format: functional; settings: 240 h, time 10 day
[8] = tested on: DLD-1; assay: Antiproliferative activity against human DLD-1 cells assessed as cell growth inhibition incubated for 10 days; format: functional; settings: DLD-1, 240 h, time 10 day
Method in brief: (§2)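 Outsourced panel run in 384-well plates. Cells were grown in RPMI-1640/10% FBS or a special medium at 37°C, 5% CO2. Compound was added 24 h after seeding as a 10-point, 3.16-fold series in 0.1% DMSO. Medium was refreshed and cells re-dosed at 168 h, with a time-zero plate kept. At 240 h cells were fixed, nuclei stained and imaged. gIC50 is growth midway between untreated and time zero, from a 4-parameter fit.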

[9] = Antiproliferative activity against human RKOE6 cells assessed as cell growth inhibition incubated for 10 days; format: functional; settings: RKOE6, 240 h, time 10 day
[10] = tested on: SW-403; assay: Antiproliferative activity against human SW403 cells assessed as cell growth inhibition incubated for 10 days; format: functional; settings: SW-403, 240 h, time 10 day
[11] = tested on: DOHH-2; assay: Antiproliferative activity against human DOHH-2 cells assessed as cell growth inhibition incubated for 10 days; format: functional; settings: DOHH-2, 240 h, time 10 day; method in brief: as §2
[12] = tested on: DB; assay: Antiproliferative activity against human DB cells assessed as cell growth inhibition incubated for 10 days; format: functional; settings: 240 h, time 10 day; method in brief: as §2
[13] = tested on: SNU-5; assay: Antiproliferative activity against human SNU-5 cells assessed as cell growth inhibition incubated for 10 days; format: functional; settings: SNU-5, 240 h, time 10 day
[14] = tested on: DBTRG-05MG; assay: Antiproliferative activity against human DBTRG-05MG cells assessed as cell growth inhibition incubated for 10 days; format: functional; settings: 240 h, time 10 day; method in brief: as §2
[15] = tested on: Detroit 562; assay: Antiproliferative activity against human Detroit 562 cells assessed as cell growth inhibition incubated for 10 days; format: functional; settings: Detroit 562, 240 h, time 10 day; method in brief: as §2
[16] = tested on: SW1463; assay: Antiproliferative activity against human SW1463 cells assessed as cell growth inhibition incubated for 10 days; format: functional; settings: SW1463, 240 h, time 10 day
[17] = tested on: CAKI-1; assay: Antiproliferative activity against human CAKI-1 cells assessed as cell growth inhibition incubated for 10 days; format: functional; settings: CAKI-1, 240 h, time 10 day; method in brief: as §1
[18] = tested on: G-402; assay: Antiproliferative activity against human G-402 cells assessed as cell growth inhibition incubated for 10 days; format: functional; settings: G-402, 240 h, time 10 day; method in brief: as §2
[19] = tested on: HuCCT-1; assay: Antiproliferative activity against human HuCCT-1 cells assessed as cell growth inhibition incubated for 10 days; format: functional; settings: HuCCT-1, 240 h, time 10 day
Method in brief: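 Eurofins panel, 384-well. Cells kept in RPMI-1640 with 10% FBS, 2 mM L-alanyl-L-glutamine and 1 mM Na pyruvate, or in a special medium, at 37°C under 5% CO2. Compound added 24 h after seeding as 10 concentrations in 3.16-fold steps, 0.1% DMSO final. Medium replaced and compound re-dosed at 168 h. After 240 h, cells fixed and nuclei stained for imaging. gIC50 = growth midway between untreated cells and time-zero count.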

[20] = Antiproliferative activity against human A7 cells assessed as cell growth inhibition incubated for 10 days; format: functional; settings: A7, 240 h, time 10 day; method in brief: as §1
[21] = tested on: U-266; assay: Antiproliferative activity against human U266B1 cells assessed as cell growth inhibition incubated for 10 days; format: functional; settings: U-266, 240 h, time 10 day
[22] = tested on: SK-MES-1; assay: Antiproliferative activity against human SK-MES-1 cells assessed as cell growth inhibition incubated for 10 days; format: functional; settings: SK-MES-1, 240 h, time 10 day
[23] = tested on: Caov-3 cell line; assay: Antiproliferative activity against human Caov-3 cell line assessed as cell growth inhibition incubated for 10 days; format: functional; settings: Caov-3, 240 h, time 10 day; method in brief: as §2
[24] = tested on: HuP-T4; assay: Antiproliferative activity against human HuP-T4 cells assessed as cell growth inhibition incubated for 10 days; format: functional; settings: HuP-T4, 240 h, time 10 day
Method in brief: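 Cells grown at 37°C under 5% CO2 in RPMI-1640 with 10% FBS, 2 mM L-alanyl-L-glutamine and 1 mM pyruvate (or a special medium), then seeded in 384-well plates. Compound was added 24 h later as a 10-point, 3.16-fold series in 0.1% DMSO final. Medium was replaced and cells re-dosed at 168 h; 240 h total. Nuclear-dye imaging gave cell counts, with a time-zero plate. gIC50 is growth halfway to time zero, from a 4-parameter fit.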

[25] = tested on: CRO-AP2; assay: Antiproliferative activity against human CRO-AP2 cells assessed as cell growth inhibition incubated for 10 days; format: functional; settings: CRO-AP2, 240 h, time 10 day; method in brief: as §2
[26] = tested on: CWR22R; assay: Antiproliferative activity against human 22Rv1 cells assessed as cell growth inhibition incubated for 10 days; format: functional; settings: 22Rv1, 240 h, time 10 day; method in brief: as §1
[27] = tested on: LNCaP; assay: Antiproliferative activity against human LNCaP cells assessed as cell growth inhibition incubated for 10 days; format: functional; settings: 240 h, time 10 day
[28] = tested on: SK-UT-1; assay: Antiproliferative activity against human SK-UT-1 cells assessed as cell growth inhibition incubated for 10 days; format: functional; settings: SK-UT-1, 240 h, time 10 day
[29] = tested on: SW 954; assay: Antiproliferative activity against human SW 954 cells assessed as cell growth inhibition incubated for 10 days; format: functional; settings: SW 954, 240 h, time 10 day
[30] = target: Protein arginine N-methyltransferase 5 (Homo sapiens) (UniProt O14744); assay: Inhibition of PRMT5 in human Z138 cells assessed as MDM4 splicing at 8 to 1000 nM incubated for 3 days by RT-PCR analysis; format: cell-based; settings: dose 8-1000 nM, time 3.0 day
Chain of Protein arginine N-methyltransferase 5 (Homo sapiens) (O14744 whole entry): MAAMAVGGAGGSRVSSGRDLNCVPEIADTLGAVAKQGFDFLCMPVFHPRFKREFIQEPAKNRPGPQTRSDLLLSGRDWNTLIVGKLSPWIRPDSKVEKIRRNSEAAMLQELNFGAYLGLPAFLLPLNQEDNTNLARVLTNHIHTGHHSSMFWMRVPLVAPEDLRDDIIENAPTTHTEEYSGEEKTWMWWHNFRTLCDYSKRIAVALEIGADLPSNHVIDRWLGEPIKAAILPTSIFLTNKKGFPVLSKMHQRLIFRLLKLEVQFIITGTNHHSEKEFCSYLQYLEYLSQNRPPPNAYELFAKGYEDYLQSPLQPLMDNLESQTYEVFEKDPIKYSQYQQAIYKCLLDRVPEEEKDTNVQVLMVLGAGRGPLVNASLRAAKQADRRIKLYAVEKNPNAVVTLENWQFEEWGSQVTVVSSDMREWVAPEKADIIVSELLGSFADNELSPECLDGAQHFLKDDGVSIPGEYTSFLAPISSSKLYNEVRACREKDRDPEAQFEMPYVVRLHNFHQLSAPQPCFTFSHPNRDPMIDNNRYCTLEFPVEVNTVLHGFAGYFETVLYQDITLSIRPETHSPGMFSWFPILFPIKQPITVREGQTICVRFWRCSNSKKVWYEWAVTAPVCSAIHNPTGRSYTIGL

Structure (SMILES): CC(=O)N1CCC(Nc2cc(C(=O)NC[C@H](O)CN3CCc4ccccc4C3)ncn2)CC1 [PEMRAMETOSTAT]
Activity [1]: Active
Activity [2]: Active

GI50 [5]: 3490 nM
GI50 [8]: 134 nM
GI50 [10]: 153 nM
GI50 [13]: 110 nM
GI50 [16]: 770 nM
GI50 [22]: 807 nM
GI50 [27]: 2930 nM
GI50 [28]: 42.1 nM
inhibition [30]: Active
Structure (SMILES): O=C(NC[C@H](O)CN1CCc2ccccc2C1)c1ccnc(NC2CCC2)c1
GI50 [3]: 590 nM
GI50 [4]: 3100 nM
GI50 [6]: 139 nM
GI50 [7]: 2510 nM
GI50 [9]: 210 nM
GI50 [11]: 157 nM
GI50 [12]: 2.51 nM
GI50 [14]: 156 nM
GI50 [15]: 104 nM
GI50 [17]: 68.8 nM
GI50 [18]: 99.7 nM
GI50 [19]: 225 nM
GI50 [20]: 36.7 nM
GI50 [21]: 78.5 nM
GI50 [23]: 298 nM
GI50 [24]: 84.9 nM
GI50 [25]: 250 nM
GI50 [26]: 2480 nM
GI50 [29]: 10000 nM
